Rtt109 HAT inh: blocks Candida albicans Rtt109/Vps75 acetyltransferase activity. Q5AAJ8. purified Rtt109/Vps75, ThioGlo CoA-SH fluorescence, 4 h. inhibition, % at 34.9 µM. 330,000 compounds, 0.16% hits. AID 540336;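 active = inhibition of at least 50% in every replicate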
GRIN3A LBD mod: modulates the human NR3A ligand-binding domain; 340,000 compounds, 2.5% hits; Tm shift relative to glycine control, % at 25 µM; NR3A LBD differential scanning fluorimetry, Tm shift; 0% = protein alone, 100% = glycine-bound protein;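 active = melting temperature shift of at least 10% of the positive control shift, at one fixed dose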
JMJD2C inh: inhibitors of human GASC-1 (JMJD2C) demethylase. 330,000 compounds, 0.069% hits. GST-JMJD2C(1-420) H3K9me3 demethylation, DELFIA europium. inhibition, % at 2.35 µM. Q9H3R0;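 active = more than half of a compound's replicate wells show inhibition beyond 50%, single wells judged on their own value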;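 note: signal counts dimethyl H3K9 product captured on neutravidin plate; 0% = median of DMSO wells and 100% = 0.3 times that DMSO median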
Target sequence (Q9H3R0 1-420 limits assumed): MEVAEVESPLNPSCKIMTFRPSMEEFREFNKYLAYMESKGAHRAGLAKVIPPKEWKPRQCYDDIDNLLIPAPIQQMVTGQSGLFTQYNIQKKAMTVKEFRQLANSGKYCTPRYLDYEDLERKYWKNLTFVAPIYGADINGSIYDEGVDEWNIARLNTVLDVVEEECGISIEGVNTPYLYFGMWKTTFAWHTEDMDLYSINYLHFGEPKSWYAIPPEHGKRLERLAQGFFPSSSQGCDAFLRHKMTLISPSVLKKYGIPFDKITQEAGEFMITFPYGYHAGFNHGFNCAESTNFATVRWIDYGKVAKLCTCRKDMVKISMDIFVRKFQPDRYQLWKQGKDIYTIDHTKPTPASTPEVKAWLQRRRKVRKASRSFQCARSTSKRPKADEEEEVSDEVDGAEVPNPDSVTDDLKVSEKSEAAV
T cell modulator: modulates CD8 T cell binding to vesicles; 2C CD8+ T cell-vesicle binding, flow cytometry; active compounds read low; response (vesicle binding), % at 7 µM; 330,000 compounds, 0.068% hits; AID 2052;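 active = response, share of CD8 T cells binding vesicles, and their 90th percentile fluorescence all below set limits, cut at about 80% in these data, passing the limit was not always enough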;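 note: values below 100% mean blocked vesicle binding to the CD8+ T cells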
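Also added: QL9-peptide-loaded Drosophila micro-vesicles bearing Ld, ICAM-1 and B7-1; Test system: purified 2C TCR transgenic mouse naive CD8+ T cells; Measured by: cytometric PE anti-B7-1 and Alexa647 anti-CD8 signals after 1% paraformaldehyde fixation; Timing: binding step 1.5 h, 37 °C, antibody labelling 20 min, ice.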
The depositor's hits bear a star. A selection: hits, their analogues and other compounds. The true share with any hit is near 2.8%.

Results for O=c1c2ccccc2oc2cc(Br)ccc12 ?
Rtt109 HAT inh: 2; GRIN3A LBD mod: 13*

How did Oc1ccc(/C=N/Nc2ccc(C(F)(F)F)cn2)cc1 do in these assays?
Rtt109 HAT inh: -5; GRIN3A LBD mod: 26*; JMJD2C inh: 2; T cell modulator: 234

What do the screens show for `CC(Oc1cccc(Cl)c1)C(=O)Nc1ccc(N2CCOCC2)cc1N1CCOCC1` (stereo not given)?
Rtt109 HAT inh: 2; JMJD2C inh: 9; T cell modulator: 386

Results for Cc1ccc(C(=O)NCC(=O)OCCOc2ccccc2Cl)cc1 ?
Rtt109 HAT inh: 56*; GRIN3A LBD mod: 0; JMJD2C inh: -12; T cell modulator: 258

Results for CCN(CC)CC1CN(N=Cc2ccc([N+](=O)[O-])o2)C(=O)O1 (stereo not given) ?
Rtt109 HAT inh: -4; GRIN3A LBD mod: 2

What do the screens show for `COc1ccc([C@H]2CC(=O)C=C(c3ccc4cc[nH]c4c3)C2)cc1`?
Rtt109 HAT inh: -2; GRIN3A LBD mod: -6; JMJD2C inh: 3; T cell modulator: 719

How did COc1ccc(-c2ccnc(SCC(=O)c3ccc(Br)cc3)n2)cc1 do in these assays?
Rtt109 HAT inh: 5; GRIN3A LBD mod: 26*; JMJD2C inh: 7; T cell modulator: 310

What do the screens show for `CC(=O)c1ccc(S(=O)(=O)Nc2c(C)nn(C)c2C)cc1`?
Rtt109 HAT inh: 6

What do the screens show for `Nc1nonc1-n1nnc(C(=O)N/N=C/c2cccc(O)c2)c1CN1CCCC1`?
Rtt109 HAT inh: 2; GRIN3A LBD mod: 12*; JMJD2C inh: 12; T cell modulator: 0

What do the screens show for `O=C(N/N=C/c1cccs1)c1[nH]ncc1Br`?
Rtt109 HAT inh: 0; GRIN3A LBD mod: 2; JMJD2C inh: 6; T cell modulator: 605

Results for Cc1noc(-c2ccc(C(F)(F)F)cc2)c1NC(=O)Nc1ccc(Cl)cc1 ?
GRIN3A LBD mod: 30*; JMJD2C inh: -13; T cell modulator: 476

What do the screens show for `O=c1[nH]c2ccc(Br)cc2o1`?
Rtt109 HAT inh: -5; GRIN3A LBD mod: 11*

How did Cc1cc(F)ccc1S(=O)(=O)Nc1ccccc1C(=O)Nc1ccccc1-c1nc2ccccc2[nH]1 do in these assays?
Rtt109 HAT inh: 2; GRIN3A LBD mod: 18*; JMJD2C inh: -2; T cell modulator: 173

Results for Oc1ccc(Cl)cc1-c1cc(-c2ccccc2)n[nH]1 ?
Rtt109 HAT inh: -6; GRIN3A LBD mod: 25*; JMJD2C inh: -3; T cell modulator: 472

What do the screens show for `Cc1ccc(S(=O)(=O)N2CCC(C(=O)OCC(=O)N(Cc3ccccc3)C(C)(C)C)CC2)cc1C`?
Rtt109 HAT inh: 6; GRIN3A LBD mod: 0; JMJD2C inh: -36; T cell modulator: 290

Results for CC(C)(CNC(=S)NCCc1ccccc1)CNC(=S)NCCc1ccccc1 ?
Rtt109 HAT inh: 12; GRIN3A LBD mod: 14*; JMJD2C inh: 19

What do the screens show for `CCNC(=S)N=Nc1c(O)[nH]c2ccc([N+](=O)[O-])cc12`?
Rtt109 HAT inh: 23; GRIN3A LBD mod: 5; JMJD2C inh: 9; T cell modulator: 982

Results for COc1ccccc1Nc1nc(-c2sc(NC(=O)c3ccc([N+](=O)[O-])cc3)nc2C)cs1 ?
JMJD2C inh: 14; T cell modulator: 364

How did O=C1/C(=C/c2cccs2)SC(=S)N1CCC(=O)N1CCCCC1CCO (stereo not given) do in these assays?
Rtt109 HAT inh: 2; GRIN3A LBD mod: -6; JMJD2C inh: 83; T cell modulator: 125

What do the screens show for `COc1ccc(-c2ccc3oc(-c4ccsc4)cc(=O)c3c2)cc1F`?
Rtt109 HAT inh: 1; GRIN3A LBD mod: -17; JMJD2C inh: -12; T cell modulator: 267

What do the screens show for `Cc1ccc2nc(Nc3ccc(Cl)cc3)c3nncn3c2c1`?
Rtt109 HAT inh: 9; GRIN3A LBD mod: -1; JMJD2C inh: -4; T cell modulator: 281

How did COc1ccc(NC(=O)c2ccc(-c3ccc([N+](=O)[O-])cc3)o2)cc1 do in these assays?
Rtt109 HAT inh: 5; GRIN3A LBD mod: 25*; JMJD2C inh: 0; T cell modulator: 493

What do the screens show for `O=C(Cc1ccccc1)Nc1ccc(C(=O)Nc2ccc(O)cc2)cc1`?
Rtt109 HAT inh: -9; GRIN3A LBD mod: 35*; JMJD2C inh: -22; T cell modulator: 305

How did O=C(Cc1ccc(Cl)cc1)Nc1cccc(C(=O)Nc2ccccc2C(=O)O)c1 do in these assays?
Rtt109 HAT inh: -3; GRIN3A LBD mod: 13*; JMJD2C inh: -20; T cell modulator: 229

How did Cc1c(C2Nc3ccccc3C(=O)N2O)cnn1C (stereo not given) do in these assays?
Rtt109 HAT inh: -8; GRIN3A LBD mod: 611*; JMJD2C inh: -5; T cell modulator: 584

What do the screens show for `Cc1ccccc1COc1ccc(/C=N/NC(=O)c2nnn(-c3nonc3N)c2CN2CCC(C)CC2)cc1`?
Rtt109 HAT inh: 9; GRIN3A LBD mod: 87*; JMJD2C inh: -6; T cell modulator: 79

How did C/C(=N\Nc1nc2ccccc2s1)c1ccc(Br)s1 do in these assays?
Rtt109 HAT inh: 7; GRIN3A LBD mod: 23*; JMJD2C inh: 3; T cell modulator: 231

How did O=C(CCc1c[nH]c2ccccc12)OCC(=O)N1CCN(S(=O)(=O)c2ccccc2)CC1 do in these assays?
Rtt109 HAT inh: 3; GRIN3A LBD mod: -1; JMJD2C inh: -8; T cell modulator: inactive

How did Cc1cccc(OCCNC(=O)c2ncn[nH]2)c1 do in these assays?
Rtt109 HAT inh: -7; GRIN3A LBD mod: -1; JMJD2C inh: -3; T cell modulator: 837

What do the screens show for `O=C(Nc1nc(-c2cccs2)cs1)c1ccc(Cl)cc1`?
Rtt109 HAT inh: 2; GRIN3A LBD mod: 11*; JMJD2C inh: -24; T cell modulator: 87

How did CCOC(=O)C1CCN(C(=O)CN2C(=O)c3ccccc3S2(=O)=O)CC1 do in these assays?
Rtt109 HAT inh: 2; GRIN3A LBD mod: 18*; JMJD2C inh: -8; T cell modulator: 0.0*

How did O=C(NC1CCCC1)C1CCCN1C(=O)Nc1ccc(Cl)cc1 (stereo not given) do in these assays?
Rtt109 HAT inh: -1; GRIN3A LBD mod: -1; JMJD2C inh: -10; T cell modulator: 0.0*

How did N#CCC(=O)Nc1ccc(C(=O)NCCC(c2ccccc2)c2ccccc2)cc1 do in these assays?
Rtt109 HAT inh: -1; GRIN3A LBD mod: -2; JMJD2C inh: -5; T cell modulator: 366

Assay outcomes: PubChem, several laboratories
